Results published in ChEMBL document CHEMBL1125925, “DNA-directed alkylating agents. 4. 4-anilinoquinoline-based minor groove directed aniline mustards” (J Med Chem, 1991).
pIC50: −log10 of the molar value. Calls of active or inactive are those of the source.

Assays:
Bos taurus = species on record: Bos taurus; experiment: Spectrophotometry for binding to calf thymus DNA in 0.01 M HEPES buffer (pH 7.0) at 25 degree C; assay type: ADME; conditions: cattle
[1] = Hypersensitivity factor value is IC50 of (AA8) to that of UV4 where UV4 is a mutant AA8 line lacking the ability to perform incision repair; assay type: functional
Outline: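 HF is IC50(AA8)/IC50(UV4), where UV4 is an AA8 mutant lacking incision repair. Both lines were grown in Alpha MEM with 10% fetal calf serum and given an 18 h drug exposure, then washed and grown 72 h more. Cell density was read by methylene blue staining, and IC50 was set at 50% of control density.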

P388 [2] = experiment: Inhibition of cell growth in culture against wild type P388 murine leukemia; assay type: functional, cell-based, Mus musculus
Outline: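 Wild-type P388 murine leukemia cells were kept in log phase in RPMI 1640 with 10% fetal calf serum. Drug was present throughout the 72 h growth period. Final cell density was read by a modified MTT method. IC50 is the nominal concentration reducing cell density to 50% of controls, with eight controls per plate. Values are means of three determinations.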

P388 [3] = experiment: Evaluation in vivo against […] cell line for percentage increase in lifespan of drug-treated tumor-bearing animals at 100 mg/kg dose.(ILS); NA=Compound inactive at nontoxic doses; assay type: functional, organism-based; set-up: dose 100 mg/kg; conditions: Mus musculus
Outline: (§1)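 Animals received 10^6 P388 cells intraperitoneally. On day 1, 24 h after inoculation, a single intraperitoneal drug dose was given in 0.1 mL of 30% v/v dimethylacetamide/water. ILS is the percentage increase in lifespan of treated tumor-bearing animals at the optimal dose, defined as the dose giving maximal life extension. ILS above 20% is counted as significant.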

CHO-AA8 = experiment: Inhibition of cell growth in culture against Chinese hamster ovary derived cell line, AA8; assay type: functional, cell-based, Cricetulus griseus
Outline: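 AA8 Chinese hamster ovary cells were kept in log phase in Alpha MEM with 10% fetal calf serum and exposed to drug for 18 h. Drug was removed by three washes with fresh medium, then cells were grown a further 72 h. Cell density was read by methylene blue staining. IC50 is the nominal concentration reducing cell density to 50% of controls, with eight controls per plate. Values are means of three determinations.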

P388 [4] = experiment: Evaluation in vivo against […] cell line for percentage increase in lifespan of drug-treated tumor-bearing animals at 30 mg/kg dose.(ILS); NA=Compound inactive at nontoxic doses; assay type: functional, organism-based; set-up: dose 30 mg/kg; conditions: Mus musculus; outline: as §1
P388 [5] = experiment: Evaluation in vivo against […] cell line for percentage increase in lifespan of drug-treated tumor-bearing animals when treated at 30 mg/kg dose.(ILS); assay type: functional, Mus musculus; outline: as §1
P388 [6] = experiment: Evaluation in vivo against […] cell line for percentage increase in lifespan of drug-treated tumor-bearing animals when treated at 225 mg/kg dose.(ILS); assay type: functional, Mus musculus; outline: as §1
P388 [7] = experiment: Evaluation in vivo against […] cell line for percentage increase in lifespan of drug-treated tumor-bearing animals when treated at 45 mg/kg dose.(ILS); assay type: functional, Mus musculus; outline: as §1

| SMILES | Log K (Bos taurus) | Ratio [1] | pIC50 (P388 [2]; p388) | Increase (P388 [3]) | pIC50 (CHO-AA8; Cricetulus griseus, CHO-AA8) | pIC50 (P388 [2]; Mus musculus, P388) | Increase (P388 [4]) | Increase (P388 [5]) [%] | Increase (P388 [6]) [%] | Increase (P388 [7]) [%] | pIC50 (CHO-AA8; cho-aa8) |
| --- | --- | --- | --- | --- | --- | --- | --- | --- | --- | --- | --- |
| C[n+]1ccc(Nc2ccc(C(=O)c3ccc(N(CCCl)CCCl)cc3)cc2)c2ccccc21 | 6.61 M-1 | 6.4 | 5.92 | inactive | 5.55 |  |  |  |  |  |  |
| CCN(CCCl)c1ccc(Oc2ccc(Nc3ccnc4ccccc34)cc2)cc1 |  | 11.3 |  |  | 5.15 | 6.30 | inactive |  |  |  |  |
| C[n+]1ccc(Nc2ccc(C(=O)Nc3ccc(N(CCCl)CCCl)cc3)cc2)c2ccccc21 | 6.48 M-1 | 17 | 6.31 |  | 6.47 |  |  | 28 |  |  |  |
| O=C(O)CCCc1ccc(N(CCCl)CCCl)cc1 [CHLORAMBUCIL] |  | 58 |  |  |  |  |  |  | 37 |  |  |
| C[n+]1ccc(Nc2ccc(Cc3ccc(N(CCCl)CCCl)cc3)cc2)c2ccccc21 | 6.58 M-1 | 20 | 7.14 |  |  |  |  |  |  | 46 | 6.22 |
| C[n+]1ccc(Nc2ccc(Oc3ccc(N(CCCl)CCCl)cc3)cc2)c2ccccc21 | 6.45 M-1 | 23 |  |  | 6.19 |  |  | 20 |  |  |  |
